Assay results from ChEMBL document CHEMBL4043073, “Boronic Acid Modifications Enhance the Anti-Influenza A Virus Activities of Novel Quindoline Derivatives” (J Med Chem, 2017).
Activity calls are given as the source filed them. The rule behind the calls is not given here.

What was measured:
Influenza A virus [1] = experiment: Antiviral activity against Influenza A virus (A/Puerto Rico/8/34(H1N1)) infected in MDCK cells assessed as virus yeild reduction preincubated with virus at 37 degreeC for 1 hr followed by viral infection for 1 hr measured after 3 days by crystal violet staining based plaque assay; type: functional, cell-based; settings: A/Puerto Rico/8/1934(H1N1)
Outline: (§1)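 Plaque reduction: about 50–100 PFU/well of PR8, Cal09 or Minnesota preincubated with compound (0–10 μM) 1 h at 37 °C. Mixture then adsorbed to MDCK monolayers 1 h at 4 °C. Overlay was DMEM with 1.5% agarose, DEAE-dextran and 1 μg/mL TPCK-trypsin for 3 days at 37 °C. Glutaraldehyde fix, crystal violet stain, plaque count; IC50 derived; n = 4.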

Influenza A virus [2] = experiment: Antiviral activity against Influenza A virus (A/Puerto Rico/8/34(H1N1)) infected in MDCK cells assessed as virus yeild reduction at 10 uM preincubated with cells for 1 hr followed by viral infection for 1 hr measured at 24 hrs post infection by crystal violet staining based plaque assay; type: functional, cell-based; settings: A/Puerto Rico/8/1934(H1N1)
Outline: (§2)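 Time-of-addition on MDCK cells, PR8 MOI 1.0, 10 μM compound. Three arms: cells pretreated before infection; compound present during adsorption 1 h at 4 °C; or compound added after removal of unadsorbed virus. Virus yield at 24 h p.i. by plaque assay; n = 3.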

[3] = Drug uptake in human A549 cell membranes at 20 uM after 4 hrs by DAPI staining based confocal microscopic analysis; type: ADME; settings: a549, 4 h
Outline: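 A549 cells incubated with 20 μM compound 4 h at 37 °C, then fixed and DAPI-stained. Compound intrinsic fluorescence located by confocal microscopy.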

[4] = Antiviral activity against Influenza A virus (A/California/04/2009(H1N1)) infected in MDCK cells assessed as virus yeild reduction preincubated with virus at 37 degC for 1 hr followed by viral infection for 1 hr measured after 3 days by crystal violet staining based plaque assay; type: functional, cell-based; outline: as §1
Vero = experiment: Inhibition of Influenza A virus (A/Puerto Rico/8/34(H1N1)) hemagglutinin expressed in African green monkey Vero cells assessed as reduction in acid-induced syncytium formation treated at pH 5 for 10 mins measured after 2 hrs by Hema3Stat Pak-staining based microscopic analysis; type: cell-based; settings: Influenza A virus (A/Puerto Rico/8/1934(H1N1))
Outline: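 Vero cells transfected with PR8 HA plasmid. At 16 h HA was cleaved with 5 μg/mL TPCK-trypsin for 15 min at 37 °C. Cells were preincubated with compound 15 min at 37 °C, then held at pH 5.0 with compound for 10 min at 37 °C. After rinsing, cells were kept 2 h in 10% FBS medium, stained with Hema3Stat Pak and examined for syncytia by microscopy.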

Influenza A virus [5] = experiment: Antiviral activity against Influenza A virus (A/Puerto Rico/8/34(H1N1)) infected in MDCK cells assessed as reduction in viral HA titer by measuring reduction in chicken RBC […] after 24 hrs by hemagglutination test; type: functional, cell-based; settings: A/Puerto Rico/8/1934(H1N1)
Outline: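 MDCK cells infected at MOI 3.0 (single-cycle) with PR8, Cal09 or swine H3N2 Minnesota, then treated with compound for 24 h. Supernatant HA titers were read by 2-fold serial dilution with an equal volume of 1% chicken RBCs, 60 min at 4 °C. Expressed as percent of untreated-cell HA titer; IC50 derived; n = 4.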

Canis lupus familiaris [6] = species on record: Canis lupus familiaris; experiment: Inhibition of MAPK signaling-mediated nuclear import of viral RNP in MDCK cells infected with Influenza A virus (A/Puerto Rico/8/34(H1N1)) assessed as ERK1/2 phosphorylation at 5 uM preincubated with virus for 1 hr followed by viral infection after 4 hrs by Western blot method relative to control (reference value: 1.4); type: cell-based
Outline: (§3)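 PR8 (MOI 1.0) pretreated with compound 1 h at 37 °C, then MDCK cells were kept in infecting medium with 5 or 10 μM for 4 h; ribavirin 50 μg/mL as comparator. Lysates were immunoblotted for phospho-ERK1/2, p38, NF-κB or Akt, with β-actin/GAPDH loading controls and AP/NBT-BCIP detection. Densitometry was normalised to uninfected cells (= 1.0); n = 3.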

Canis lupus familiaris [7] = species on record: Canis lupus familiaris; experiment: (§4) Inhibition of NFkappaB activation-mediated viral RNA synthesis in MDCK cells infected with Influenza A virus (A/Puerto Rico/8/34(H1N1)) assessed as NF-kB phosphorylation level at 5 uM preincubated with virus for 1 hr followed by viral infection measured after 4 hrs by Western blot method relative to control (reference value: 1.8); type: cell-based; outline: as §3
Influenza A virus [8] = experiment: Antiviral activity against Influenza A virus (A/Puerto Rico/8/34(H1N1)) infected in MDCK cells assessed as virus yeild reduction at 10 uM treated post 1 hr of viral adsorption measured at 24 hrs post infection by crystal violet staining based plaque assay; type: functional, cell-based; settings: A/Puerto Rico/8/1934(H1N1); outline: as §2
[9] = system: Influenza A virus (A/Puerto Rico/8/1934(H1N1)); experiment: Inhibition of Influenza A virus (A/Puerto Rico/8/34(H1N1)) neuraminidase using MUNANA as substrate preincubated for 30 mins followed by substrate addition measured after 30 mins by fluorescence assay relative to control
Outline: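 Inactivated PR8 virus supernatant mixed with compound (10 μM) in 33 mM MES […], 4 mM CaCl2 for 30 min at 37 °C. MUNANA (20 μM) was added for 30 min at 37 °C and the reaction stopped with glycine/ethanol pH 10.7. Fluorescence read at ex 360 / em 440 nm; zanamivir 10 μM as reference; n = 3.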

Canis lupus familiaris [10] = species on record: Canis lupus familiaris; experiment: as §4, with “endocytosis” for “RNA synthesis”, “Akt” for “NF-kB”, “10” for “5”, “1.4)” for “1.8)”; type: cell-based; outline: as §3
Canis lupus familiaris [11] = species on record: Canis lupus familiaris; experiment: as §4, with “endocytosis” for “RNA synthesis”, “Akt” for “NF-kB”, “1.4)” for “1.8)”; type: cell-based; outline: as §3
Influenza A virus [12] = experiment: Antiviral activity against Influenza A virus (A/Puerto Rico/8/34(H1N1)) infected in MDCK cells assessed as reduction in virus titer at 10 uM preincubated with virus for 1 hr followed by viral infection measured after 24 hrs by crystal violet staining based plaque assay; type: functional, cell-based; settings: A/Puerto Rico/8/1934(H1N1)
Outline: (§5)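 PR8 (MOI 1.0) preincubated with compound (2.5–10 μM) 1 h at 37 °C, then used to infect MDCK cells. After adsorption, medium with the same compound concentration was added. At 24 h p.i. supernatant virus titer was measured by plaque assay; n = 3.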

[13] = Cytotoxicity against MDCK cells after 48 hrs by resazurin based fluorescence method; type: cell-based, Canis lupus familiaris; settings: dog
Outline: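 Confluent MDCK, A549 or H1299 cells exposed in triplicate to compound for 48 h at 37 °C (A549/H1299 at 20 μM). Resazurin added to 0.2 mg/mL final for 16 h. Fluorescence read at ex 544 / em 595 nm; viability as % of untreated.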

Influenza A virus [14] = experiment: Antiviral activity against Influenza A virus (A/Puerto Rico/8/34(H1N1)) infected in MDCK cells assessed as virus yeild reduction at 10 uM treated during viral adsorption for 1 hr measured at 24 hrs post infection by crystal violet staining based plaque assay; type: functional, cell-based; settings: A/Puerto Rico/8/1934(H1N1); outline: as §2
Influenza A virus [15] = experiment: Antiviral activity against Influenza A virus (A/Puerto Rico/8/34(H1N1)) infected in MDCK cells assessed as reduction in virus titer preincubated with virus for 1 hr followed by viral infection measured after 24 hrs by crystal violet staining based plaque assay; type: functional, cell-based; settings: A/Puerto Rico/8/1934(H1N1); outline: as §5

In the case of `O=C(Nc1ccccc1Nc1c2ccccc2nc2c1[nH]c1ccccc12)c1cccc(B(O)O)c1`, the IC50 (Influenza A virus [1]) is reported as 3200 nM, the Activity (Influenza A virus [2]) is reported as “inactive” and the Drug uptake [3] is reported as “Active”. The IC50 [4] was 3700 nM, the inhibition (Vero) was “inactive” and the Activity (Influenza A virus [5]) was “Dose-dependent effect”. It also gave an IC50 (Influenza A virus [5]) of 2500 nM, a fold change (FC) (Canis lupus familiaris [6]) of 0.7 and a fold change (FC) (Canis lupus familiaris [7]) of 0.9. For the same molecule, the Activity (Influenza A virus [8]) was “inactive”, the inhibition [9] was 72% and the fold change (FC) (Canis lupus familiaris [10]) was 0.8. The fold change (FC) (Canis lupus familiaris [11]) was 1.2, the IC50 (Influenza A virus [12]) was 2500 nM and the CC50 at 48 h [13] was 142000 nM. For the same molecule, the Activity (Influenza A virus [14]) was “Active”, the Activity (Influenza A virus [15]) was “Dose-dependent effect” and the IC50 (Influenza A virus [15]) was 2200 nM.
